What was measured:
[1] = tested on: advanced solid tumor; settings: combined with pazopanib, follow-up, cited from earlier work
[2] = Phase 1 safety evaluation; assay type: in vivo, human; settings: for Dose interruption: due to thrombocytopenia
How it was run: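 3 + 3 escalation of oral test compound, 40, 60 or 80 mg BID 4 h apart, 7 days on and 7 off, after a single dose on D-3. Investigators graded AEs at every visit per CTCAE v5.0. DLT was assessed over cycle 1 and covered grade 4 cytopenias, febrile or bleeding grade ≥3 cytopenias, and grade ≥3 non-hematological toxicity. Safety set: ≥1 dose and ≥1 safety evaluation.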

For CN(C)Cc1c(C(=O)NCCOc2ccc(C(=O)NO)cc2)oc2ccccc12 [abexinostat, Abexinostat], the “median duration of treatment in exceptional responders” value ([1]; range 39.8–133 +) is given as 44.1 months, the “time on treatment of one patient with RCC” value [1] is given as > 11 years and the “TEAE: Abnormal ST segment on electrocardiogram” value (“TEAE: Abnormal ST segment” below) ([2]; 40 mg BID (n = 4), Any grade) is given as 0 n (%). For the same compound, the “TEAE: Abnormal T-wave on electrocardiogram” value (shortened to “TEAE: Abnormal T-wave”) ([2]; 40 mg BID (n = 4), Any grade) was 0 n (%), the “TEAE: Anemia” value ([2]; 40 mg BID (n = 4), Any grade) was 1 (25.0) n (%) and the “TEAE: Any TEAEs” value ([2]; 40 mg BID (n = 4), Any grade) was 4 (100) n (%). For the same compound, the “TEAE: Diarrhea” value ([2]; 40 mg BID (n = 4), Any grade) was 0 n (%), the “TEAE: Elevated low-density lipoprotein” value ([2]; 40 mg BID (n = 4), Any grade) was 1 (25.0) n (%) and the “TEAE: Elevated α-hydroxybutyrate dehydrogenase” value ([2]; 40 mg BID (n = 4), Any grade) was 1 (25.0) n (%). The “TEAE: Fatigue” value ([2]; 40 mg BID (n = 4), Any grade) was 1 (25.0) n (%), the “TEAE: Hypercholesterolemia” value ([2]; 40 mg BID (n = 4), Any grade) was 1 (25.0) n (%) and the “TEAE: Hyperglycemia” value ([2]; 40 mg BID (n = 4), Any grade) was 1 (25.0) n (%). The “TEAE: Hypertriglyceridemia” value ([2]; 40 mg BID (n = 4), Any grade) was 1 (25.0) n (%), the “TEAE: Hyperuricemia” value ([2]; 40 mg BID (n = 4), Any grade) was 1 (25.0) n (%) and the “TEAE: Hypoalbuminemia” value ([2]; 40 mg BID (n = 4), Any grade) was 2 (50.0) n (%). For the same compound, the “TEAE: Hypoproteinemia” value ([2]; 40 mg BID (n = 4), Any grade) was 1 (25.0) n (%), the “TEAE: Leukopenia” value ([2]; 40 mg BID (n = 4), Any grade) was 0 n (%) and the “TEAE: Lymphopenia” value ([2]; 40 mg BID (n = 4), Any grade) was 0 n (%). The “TEAE: Nausea” value ([2]; 40 mg BID (n = 4), Any grade) was 0 n (%), the “TEAE: Neutropenia” value ([2]; 40 mg BID (n = 4), Any grade) was 1 (25.0) n (%) and the “TEAE: Thrombocytopenia” value ([2]; 40 mg BID (n = 4), Any grade) was 2 (50.0) n (%). The “TEAE: Urinary white blood cell positivity” value ([2]; 40 mg BID (n = 4), Any grade) was 1 (25.0) n (%), the “TEAE: Any TEAEs” value ([2]; 40 mg BID (n = 4), ≥ Grade 3) was 1 (25.0) n (%) and the “TEAE: Thrombocytopenia” value ([2]; 40 mg BID (n = 4), ≥ Grade 3) was 1 (25.0) n (%). The Dose interruption ([2]; 40 mg BID group) was “one patient”, the “TEAE: Abnormal ST segment” value ([2]; 60 mg BID (n = 3), Any grade) was 1 (33.3) n (%) and the “TEAE: Abnormal T-wave” value ([2]; 60 mg BID (n = 3), Any grade) was 1 (33.3) n (%). The “TEAE: Anemia” value ([2]; 60 mg BID (n = 3), Any grade) was 1 (33.3) n (%), the “TEAE: Any TEAEs” value ([2]; 60 mg BID (n = 3), Any grade) was 3 (100) n (%) and the “TEAE: Diarrhea” value ([2]; 60 mg BID (n = 3), Any grade) was 1 (33.3) n (%). The “TEAE: Elevated low-density lipoprotein” value ([2]; 60 mg BID (n = 3), Any grade) was 2 (66.7) n (%), the “TEAE: Elevated α-hydroxybutyrate dehydrogenase” value ([2]; 60 mg BID (n = 3), Any grade) was 1 (33.3) n (%) and the “TEAE: Fatigue” value ([2]; 60 mg BID (n = 3), Any grade) was 1 (33.3) n (%). For the same compound, the “TEAE: Hypercholesterolemia” value ([2]; 60 mg BID (n = 3), Any grade) was 1 (33.3) n (%), the “TEAE: Hyperglycemia” value ([2]; 60 mg BID (n = 3), Any grade) was 0 n (%) and the “TEAE: Hypertriglyceridemia” value ([2]; 60 mg BID (n = 3), Any grade) was 2 (66.7) n (%). The “TEAE: Hyperuricemia” value ([2]; 60 mg BID (n = 3), Any grade) was 1 (33.3) n (%), the “TEAE: Hypoalbuminemia” value ([2]; 60 mg BID (n = 3), Any grade) was 2 (66.7) n (%) and the “TEAE: Hypoproteinemia” value ([2]; 60 mg BID (n = 3), Any grade) was 2 (66.7) n (%). For the same compound, the “TEAE: Leukopenia” value ([2]; 60 mg BID (n = 3), Any grade) was 1 (33.3) n (%), the “TEAE: Lymphopenia” value ([2]; 60 mg BID (n = 3), Any grade) was 1 (33.3) n (%) and the “TEAE: Nausea” value ([2]; 60 mg BID (n = 3), Any grade) was 1 (33.3) n (%). For the same compound, the “TEAE: Neutropenia” value ([2]; 60 mg BID (n = 3), Any grade) was 1 (33.3) n (%), the “TEAE: Thrombocytopenia” value ([2]; 60 mg BID (n = 3), Any grade) was 2 (66.7) n (%) and the “TEAE: Urinary white blood cell positivity” value ([2]; 60 mg BID (n = 3), Any grade) was 1 (33.3) n (%). The “TEAE: Any TEAEs” value ([2]; 60 mg BID (n = 3), ≥ Grade 3) was 2 (66.7) n (%), the “TEAE: Hypertriglyceridemia” value ([2]; 60 mg BID (n = 3), ≥ Grade 3) was 1 (33.3) n (%) and the “TEAE: Thrombocytopenia” value ([2]; 60 mg BID (n = 3), ≥ Grade 3) was 1 (33.3) n (%). For the same compound, the Dose interruption ([2]; 60 mg BID group) was “one patient”, the “Dose reduction due to TEAEs” value ([2]; 60 mg BID group, thrombocytopenia) was “one patient” and the “TEAE: Abnormal ST segment” value ([2]; 80 mg BID (n = 4), Any grade) was 2 (50.0) n (%). For the same compound, the “TEAE: Abnormal T-wave” value ([2]; 80 mg BID (n = 4), Any grade) was 3 (75.0) n (%), the “TEAE: Anemia” value ([2]; 80 mg BID (n = 4), Any grade) was 2 (50.0) n (%) and the “TEAE: Any TEAEs” value ([2]; 80 mg BID (n = 4), Any grade) was 4 (100) n (%). For the same compound, the “TEAE: Diarrhea” value ([2]; 80 mg BID (n = 4), Any grade) was 3 (75.0) n (%), the “TEAE: Elevated low-density lipoprotein” value ([2]; 80 mg BID (n = 4), Any grade) was 0 n (%) and the “TEAE: Elevated α-hydroxybutyrate dehydrogenase” value ([2]; 80 mg BID (n = 4), Any grade) was 1 (25.0) n (%). The “TEAE: Fatigue” value ([2]; 80 mg BID (n = 4), Any grade) was 2 (50.0) n (%), the “TEAE: Hypercholesterolemia” value ([2]; 80 mg BID (n = 4), Any grade) was 1 (25.0) n (%) and the “TEAE: Hyperglycemia” value ([2]; 80 mg BID (n = 4), Any grade) was 2 (50.0) n (%). The “TEAE: Hypertriglyceridemia” value ([2]; 80 mg BID (n = 4), Any grade) was 3 (75.0) n (%), the “TEAE: Hyperuricemia” value ([2]; 80 mg BID (n = 4), Any grade) was 1 (25.0) n (%) and the “TEAE: Hypoalbuminemia” value ([2]; 80 mg BID (n = 4), Any grade) was 1 (25.0) n (%). For the same compound, the “TEAE: Hypoproteinemia” value ([2]; 80 mg BID (n = 4), Any grade) was 2 (50.0) n (%), the “TEAE: Leukopenia” value ([2]; 80 mg BID (n = 4), Any grade) was 3 (75.0) n (%) and the “TEAE: Lymphopenia” value ([2]; 80 mg BID (n = 4), Any grade) was 2 (50.0) n (%). The “TEAE: Nausea” value ([2]; 80 mg BID (n = 4), Any grade) was 2 (50.0) n (%), the “TEAE: Neutropenia” value ([2]; 80 mg BID (n = 4), Any grade) was 3 (75.0) n (%) and the “TEAE: Thrombocytopenia” value ([2]; 80 mg BID (n = 4), Any grade) was 1 (25.0) n (%). For the same compound, the “TEAE: Urinary white blood cell positivity” value ([2]; 80 mg BID (n = 4), Any grade) was 1 (25.0) n (%), the “TEAE: Any TEAEs” value ([2]; 80 mg BID (n = 4), ≥ Grade 3) was 2 (50.0) n (%) and the “TEAE: Hyperglycemia” value ([2]; 80 mg BID (n = 4), ≥ Grade 3) was 1 (25.0) n (%).
